Test results from ChEMBL document CHEMBL5303300, “EUbOPEN Chemogenomics Library - Multiplex” (2023).
“And” between values parts separate entries of the source, which are not always exact repeats. Equal values may be shown once.

Test system: U2OS
Assay: Multiplex assay against U2OS
Assay type: toxicity, cell-based
Conditions: human, number of replicates 2
How it was run: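 Phenotypes for tubulin, mitochondrial mass and membrane permeability are expressed as per cents of healthy-nucleus cells. Cells were stained live at seeding with Hoechst33342, BioTracker Green Microtubule Cytoskeleton Dye, MitoTracker Red and Annexin V Alexa Fluor 680, then imaged after compound addition on a CQ1 microscope at 37°C and 5% CO2. Machine-learning gating in CellPathfinder separated Hoechst high-intensity objects from normal cells, divided normal cells by nuclear state (healthy, pyknosed, fragmented) and divided pyknosed cells into mitotic or apoptotic.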

[1] = 12 h, 1 µM, compound concentration 1 uM
[2] = 12 h, 10 µM, compound concentration 10 uM
[3] = 24 h, 1 µM, compound concentration 1 uM
[4] = 24 h, 10 µM, compound concentration 10 uM
[5] = 48 h, 1 µM, compound concentration 1 uM
[6] = 48 h, 10 µM, compound concentration 10 uM

Structure (SMILES): O=C1Nc2ccc(C(=O)c3ccco3)cc2C1=Cc1cc(Cl)c(O)c(Cl)c1 [GW406108X]
- Population Apoptotic (%) [1]: 25% and 65%
- Population Fragmented Nuclei (%) [1]: 11% and 2%
- Population Healthy Nuclei (%) [1]: 76% and 87%
- Population Hoechst High Intensity Objects (%) [1]: 0%
- Population Membrane Permeable-Phenotype (%) [1]: 3% and 0%
- Population Mitochondria Different-Phenotype (%) [1]: 0%
- Population Mitotic Cells (%) [1]: 75% and 34%
- Population Normal (%) [1]: 100%
- Population Pyknosed Nuclei (%) [1]: 11% and 9%
- Population Tubulin-Different-Phenotype (%) [1]: 76% and 82%
- Population Apoptotic (%) [2]: 83% and 47%
- Population Fragmented Nuclei (%) [2]: 12% and 4%
- Population Healthy Nuclei (%) [2]: 69% and 85%
- Population Hoechst High Intensity Objects (%) [2]: 0%
- Population Membrane Permeable-Phenotype (%) [2]: 0% and 1%
- Population Mitochondria Different-Phenotype (%) [2]: 0%
- Population Normal (%) [2]: 100%
- Population Pyknosed Nuclei (%) [2]: 18% and 10%
- Population Tubulin-Different-Phenotype (%) [2]: 52% and 87%
- Population Apoptotic (%) [3]: 40% and 64%
- Population Fragmented Nuclei (%) [3]: 4% and 2%
- Population Healthy Nuclei (%) [3]: 85% and 88%
- Population Hoechst High Intensity Objects (%) [3]: 0%
- Population Membrane Permeable-Phenotype (%) [3]: 10% and 1%
- Population Mitochondria Different-Phenotype (%) [3]: 2% and 0%
- Population Mitotic Cells (%) [3]: 60% and 35%
- Population Normal (%) [3]: 100%
- Population Pyknosed Nuclei (%) [3]: 10% and 8%
- Population Tubulin-Different-Phenotype (%) [3]: 75% and 79%
- Population Apoptotic (%) [4]: 87% and 43%
- Population Fragmented Nuclei (%) [4]: 8% and 5%
- Population Healthy Nuclei (%) [4]: 73% and 82%
- Population Hoechst High Intensity Objects (%) [4]: 0%
- Population Membrane Permeable-Phenotype (%) [4]: 0% and 1%
- Population Mitochondria Different-Phenotype (%) [4]: 0%
- Population Normal (%) [4]: 100%
- Population Pyknosed Nuclei (%) [4]: 17% and 12%
- Population Tubulin-Different-Phenotype (%) [4]: 51% and 90%
- Population Apoptotic (%) [5]: 33% and 48%
- Population Fragmented Nuclei (%) [5]: 6% and 1%
- Population Healthy Nuclei (%) [5]: 79% and 89%
- Population Hoechst High Intensity Objects (%) [5]: 0%
- Population Membrane Permeable-Phenotype (%) [5]: 2% and 1%
- Population Mitochondria Different-Phenotype (%) [5]: 2% and 0%
- Population Mitotic Cells (%) [5]: 66% and 51%
- Population Normal (%) [5]: 100% and 99%
- Population Pyknosed Nuclei (%) [5]: 13% and 8%
- Population Tubulin-Different-Phenotype (%) [5]: 85% and 83%
- Population Apoptotic (%) [6]: 90% and 51%
- Population Fragmented Nuclei (%) [6]: 1% and 6%
- Population Healthy Nuclei (%) [6]: 79% and 83%
- Population Hoechst High Intensity Objects (%) [6]: 0%
- Population Membrane Permeable-Phenotype (%) [6]: 2%
- Population Mitochondria Different-Phenotype (%) [6]: 2% and 1%
- Population Normal (%) [6]: 100%
- Population Pyknosed Nuclei (%) [6]: 18% and 10%
- Population Tubulin-Different-Phenotype (%) [6]: 66% and 90%

Structure (SMILES): COc1ccc2cc(S(=O)(=O)N[C@H](CC(=O)N[C@H](Cc3ccc(CN4[C@H](C)CCC[C@@H]4C)cc3)C(=O)N(C)C(C)C)c3ccc4c(c3)OCO4)ccc2c1.Cl
- Population Apoptotic (%) [1]: 20% and 30%
- Population Fragmented Nuclei (%) [1]: 8% and 4%
- Population Healthy Nuclei (%) [1]: 76% and 85%
- Population Hoechst High Intensity Objects (%) [1]: 2% and 0%
- Population Membrane Permeable-Phenotype (%) [1]: 11% and 14%
- Population Mitochondria Different-Phenotype (%) [1]: 7% and 20%
- Population Mitotic Cells (%) [1]: 80% and 69%
- Population Normal (%) [1]: 97% and 99%
- Population Pyknosed Nuclei (%) [1]: 14% and 10%
- Population Tubulin-Different-Phenotype (%) [1]: 30% and 45%
- Population Apoptotic (%) [2]: 100% and 66%
- Population Healthy Nuclei (%) [2]: 50% and 75%
- Population Hoechst High Intensity Objects (%) [2]: 3% and 0%
- Population Membrane Permeable-Phenotype (%) [2]: 81% and 37%
- Population Mitochondria Different-Phenotype (%) [2]: 81% and 58%
- Population Normal (%) [2]: 96% and 100%
- Population Pyknosed Nuclei (%) [2]: 18% and 21%
- Population Tubulin-Different-Phenotype (%) [2]: 93% and 100%
- Population Apoptotic (%) [3]: 50%
- Population Fragmented Nuclei (%) [3]: 5% and 6%
- Population Healthy Nuclei (%) [3]: 79% and 73%
- Population Hoechst High Intensity Objects (%) [3]: 2% and 0%
- Population Membrane Permeable-Phenotype (%) [3]: 3% and 11%
- Population Mitochondria Different-Phenotype (%) [3]: 12% and 21%
- Population Mitotic Cells (%) [3]: 50% and 49%
- Population Normal (%) [3]: 97% and 99%
- Population Pyknosed Nuclei (%) [3]: 15% and 19%
- Population Tubulin-Different-Phenotype (%) [3]: 32% and 42%
- Population Apoptotic (%) [4]: 72% and 81%
- Population Fragmented Nuclei (%) [4]: 21% and 7%
- Population Healthy Nuclei (%) [4]: 43% and 62%
- Population Hoechst High Intensity Objects (%) [4]: 3% and 0%
- Population Membrane Permeable-Phenotype (%) [4]: 92% and 74%
- Population Mitochondria Different-Phenotype (%) [4]: 71% and 61%
- Population Mitotic Cells (%) [4]: 27% and 18%
- Population Normal (%) [4]: 96% and 100%
- Population Pyknosed Nuclei (%) [4]: 34% and 30%
- Population Tubulin-Different-Phenotype (%) [4]: 100% and 98%
- Population Apoptotic (%) [5]: 76% and 84%
- Population Fragmented Nuclei (%) [5]: 18% and 7%
- Population Healthy Nuclei (%) [5]: 60% and 74%
- Population Hoechst High Intensity Objects (%) [5]: 0%
- Population Membrane Permeable-Phenotype (%) [5]: 7% and 13%
- Population Mitochondria Different-Phenotype (%) [5]: 10% and 18%
- Population Mitotic Cells (%) [5]: 23% and 15%
- Population Normal (%) [5]: 100% and 99%
- Population Pyknosed Nuclei (%) [5]: 20% and 17%
- Population Tubulin-Different-Phenotype (%) [5]: 25% and 32%
- Population Apoptotic (%) [6]: 100% and 95%
- Population Healthy Nuclei (%) [6]: 22% and 42%
- Population Hoechst High Intensity Objects (%) [6]: 0%
- Population Membrane Permeable-Phenotype (%) [6]: 83% and 85%
- Population Mitochondria Different-Phenotype (%) [6]: 50% and 70%
- Population Mitotic Cells (%) [6]: 0% and 4%
- Population Normal (%) [6]: 100%
- Population Pyknosed Nuclei (%) [6]: 40% and 51%
- Population Tubulin-Different-Phenotype (%) [6]: 83% and 99%
